Measurements of several laboratories.
Read-out: cell growth or viability

| SMILES | cell line | technique | tested at | time | measurement | result |
| --- | --- | --- | --- | --- | --- | --- |
| CCCCN1C[C@H]2CC[C@@H]3[C@]4(C)COC(C)(C)O[C@@H]4CC[C@@]3(C)[C@@H]2C[C@@H]1C1=CCOC1=O | MRC5 | ATP luminescence | 25 µM | 72 h | cell death | 33.7% |
| CC(C)(C)CC(C)(C)Nc1c(-c2cccc(C#N)c2)nc2ncccn12 | MDA-MB-231 | MTT | 25 µM | 48 h | viability | 75.8% |
| C[C@]1(CO)[C@H]2CC[C@@H]3CN(Cc4cccs4)[C@@H](C4=CCOC4=O)C[C@H]3[C@]2(C)CC[C@H]1O | MRC5 | ATP luminescence | 25 µM | 72 h | cell death | -7.4% |
| COc1ccc(S(=O)(=O)ON=C2C=C(C)C(=O)C(C)=C2)cc1 | MDA-MB-231 | – | – | – | CC50 | 1.03 µM |
| COc1cc(C)cc2oc(-c3ccc(N(C)C)cc3)cc(=O)c12 | HS27 | MTT | – | 24 h | CC50 | 141 µM |
| COc1cc2ccc(=O)oc2cc1OC | MRC5 | MTT | – | 24 h | IC50 | > 100 µM |
| CC1(C)OC[C@@]2(C)[C@H]3CC[C@@H]4CN(Cc5ccccc5C5CC5)[C@@H](C5=CCOC5=O)C[C@H]4[C@]3(C)CC[C@H]2O1 | MRC5 | ATP luminescence | 25 µM | 72 h | cell death | 16.7% |
| COc1cc(OC)c2c(=O)cc(-c3ccc(Br)cc3)oc2c1 | HS27 | MTT | – | 24 h | CC50 | > 200 µM |
| COc1ccc(COc2ccc(NC(=O)NC[C@H]3O[C@H](n4cc(C)c(=O)[nH]c4=O)C[C@@H]3O)cc2)cc1 | MRC5 | – | – | – | CC50 | > 50 µM |
| C[C@]1(CO)[C@H]2CC[C@@H]3CN(Cc4ccco4)[C@@H](C4=CCOC4=O)C[C@H]3[C@]2(C)CC[C@H]1O | MRC5 | ATP luminescence | 25 µM | 72 h | cell death | -0.1% |
| COc1cc(C)cc2oc(-c3ccc(Br)cc3)cc(=O)c12 | HS27 | MTT | – | 24 h | CC50 | > 200 µM |
| CC(C)(C)CC(C)(C)Nc1c(-c2ccccc2)nc2ncccn12 | MDA-MB-231 | MTT | 25 µM | 48 h | viability | 58.2% |
